Source: ChEMBL document CHEMBL4043192, “The discovery of IDX21437: Design, synthesis and antiviral evaluation of 2'-α-chloro-2'-β-C-methyl branched uridine pronucleotides as potent liver-targeted HCV polymerase inhibitors” (Bioorg Med Chem Lett, 2017)
pEC50, pIC50: −log10 of the molar value.

How the values were obtained:
[1] = Selectivity index, ratio of CC50 for human Huh-7 cells to EC50 for HCV genotype 1b Con1 expressing NS3 protease
Method in brief: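 Selectivity index = CC50/EC50. EC50 from a luciferase-read Con1 subgenomic replicon assay in Huh-7 (GS4.1) cells.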

Hepatitis C virus = assay: Antiviral activity against HCV genotype 1b Con1 expressing NS3 protease infected in human Huh-7 cells assessed as reduction in viral RNA replication after 72 hrs by luciferase reporter gene assay; format: functional, cell-based, Hepacivirus hominis; details: genotype 1b Con1, Huh-7, 72 h
Plasma = assay: Dose normalized AUC (0 to 24 hrs) in mouse plasma assessed as 2'-C-MeU level at 10 mg/kg, po administered as single dose; format: ADME, organism-based; details: in vivo
Method in brief: (§1)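 Mice given a single oral 10 mg/kg dose. Triphosphate measured in liver and parent nucleoside in plasma. AUC expressed as dose-normalized AUC (AUC per mg/kg).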

Liver = assay: Dose normalized AUC (0 to 24 hrs) in mouse liver assessed as 2'-C-MeUTP level at 10 mg/kg, po administered as single dose; format: ADME, organism-based; details: in vivo; method in brief: as §1
[2] = Cytotoxicity against human HuH7 cells assessed as reduction in cell viability; format: cell-based, Huh-7
[3] = Inhibition of wild-type HCV genotype 1b NS5B RNA dependent RNA polymerase; set-up: species or system Hepatitis C virus subtype 1b
Method in brief: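 Biochemical assay using wild-type genotype 1b HCV NS5B polymerase. IC50 was derived from percent inhibition versus concentration data.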

Compound | Ratio CC50/EC50 [1] | pEC50 (Hepatitis C virus) | AUC/dose (Plasma) | AUC/dose (Liver) | CC50 [2] | pIC50 [3]
CC(C)OC(=O)[C@H](C)NP(=O)(N[C@@H](C)C(=O)OC(C)C)OC[C@H]1O[C@@H](n2ccc(=O)[nH]c2=O)[C@](C)(Cl)[C@@H]1O | >8 | 4.92 |  |  |  | 
C[C@H](N[P@](=O)(OC[C@H]1O[C@@H](n2ccc(=O)[nH]c2=O)[C@](C)(Cl)[C@@H]1O)Oc1ccccc1)C(=O)OCc1ccccc1 | >1408 | 7.15 | 2500 pmol·h/mL | 850 pmol·h/g |  | 
C[C@@]1(F)[C@H](O)[C@@H](CO)O[C@H]1n1ccc(=O)[nH]c1=O |  | 4.30 |  |  | > 100000 nM | 
CC(C)C[C@H](N[P@@](=O)(OC[C@H]1O[C@@H](n2ccc(=O)[nH]c2=O)[C@](C)(Cl)[C@@H]1O)Oc1ccccc1)C(=O)OC(C)C | >8 | 4.90 |  |  |  | 
CC(C)OC(=O)[C@@H](N[P@@](=O)(OC[C@H]1O[C@@H](n2ccc(=O)[nH]c2=O)[C@](C)(Cl)[C@@H]1O)Oc1ccccc1)C(C)C | >1 | < 4.00 |  |  |  | 
CCOC(=O)NCC(C)(C)C(=O)SCCO[P@@](=O)(NCc1ccccc1)OC[C@H]1O[C@@H](n2ccc(=O)[nH]c2=O)[C@](C)(Cl)[C@@H]1O | >86 | 5.94 |  |  |  | 
CC(C)(CO)C(=O)SCCOP(=O)(NCc1ccccc1)OC[C@H]1O[C@@H](n2cnc3c(=O)[nH]c(N)nc32)[C@](C)(O)[C@@H]1O (stereo partly specified) | >370 | 6.69 | 45 pmol·h/mL | 275 pmol·h/g |  | 
CCOC(=O)[C@H](CC(C)C)N[P@@](=O)(OC[C@H]1O[C@@H](n2ccc(=O)[nH]c2=O)[C@](C)(Cl)[C@@H]1O)Oc1ccccc1 | >40 | 5.60 | 940 pmol·h/mL | 220 pmol·h/g |  | 
CC(C)OC(=O)[C@@H](C)N[P@](=O)(OC[C@H]1O[C@@H](n2ccc(=O)[nH]c2=O)[C@](C)(Cl)[C@@H]1O)Oc1ccccc1 | >10 | 5.02 | 1050 pmol·h/mL | 3750 pmol·h/g |  | 
CC(C)OC(=O)[C@@H](C)NP(=O)(N[C@H](C)C(=O)OC(C)C)OC[C@H]1O[C@@H](n2ccc(=O)[nH]c2=O)[C@](C)(Cl)[C@@H]1O | >1 | < 4.00 | 210 pmol·h/mL | 490 pmol·h/g |  | 
CC(C)OC(=O)[C@H](C)N[P@]1(=O)OC[C@H]2O[C@@H](n3ccc(=O)[nH]c3=O)[C@](C)(Cl)[C@@H]2O1 | >197 | 6.29 | 570 pmol·h/mL | 21 pmol·h/g |  | 
CC(C)OC(=O)[C@H](C)N[P@@](=O)(OC[C@H]1O[C@@H](n2ccc(=O)[nH]c2=O)[C@](C)(F)[C@@H]1O)Oc1ccccc1 | >48 | 5.68 | 320 pmol·h/mL | 310 pmol·h/g |  | 
CC(C)OC(=O)[C@H](C)N[P@](=O)(OC[C@H]1O[C@@H](n2ccc(=O)[nH]c2=O)[C@](C)(Cl)[C@@H]1O)Oc1ccccc1 | >633 | 6.80 | 1300 pmol·h/mL | 560 pmol·h/g |  | 
CCOC(=O)[C@@H](CC(C)C)N[P@](=O)(OC[C@H]1O[C@@H](n2ccc(=O)[nH]c2=O)[C@](C)(Cl)[C@@H]1O)Oc1ccccc1 | >1 | < 4.00 |  |  |  | 
CCOC(=O)NCC(C)(C)C(=O)SCCO[P@](=O)(NCc1ccccc1)OC[C@H]1O[C@@H](n2ccc(=O)[nH]c2=O)[C@](C)(Cl)[C@@H]1O | >79 | 5.90 |  |  |  | 
CCOC(=O)[C@@H](C)N[P@@](=O)(OC[C@H]1O[C@@H](n2ccc(=O)[nH]c2=O)[C@](C)(Cl)[C@@H]1O)Oc1ccccc1 | >12 | 5.09 |  |  |  | 
CC(C)OC(=O)[C@@H](C)N[P@@]1(=O)OC[C@H]2O[C@@H](n3ccc(=O)[nH]c3=O)[C@](C)(Cl)[C@@H]2O1 | >3 | 4.50 | 770 pmol·h/mL | 2400 pmol·h/g |  | 
CC(C)(CO)C(=O)SCCO[P@](=O)(NCc1ccccc1)OC[C@H]1O[C@@H](n2ccc(=O)[nH]c2=O)[C@](C)(Cl)[C@@H]1O | >28 | 5.44 | 590 pmol·h/mL | 96 pmol·h/g |  | 
CC(C)(CO)C(=O)SCCOP1(=O)OC[C@H]2O[C@@H](n3ccc(=O)[nH]c3=O)[C@](C)(Cl)[C@@H]2O1 (single isomer, unassigned) | >403 | 6.61 | 1300 pmol·h/mL | 5000 pmol·h/g |  | 
CC(C)OC(=O)[C@H](C)N[P@@](=O)(OC[C@H]1O[C@@H](n2ccc(=O)[nH]c2=O)[C@](C)(Cl)[C@@H]1O)Oc1ccccc1 | >105 | 6.02 | 970 pmol·h/mL | 840 pmol·h/g |  | 

Compound | Ratio CC50/EC50 [1] | pEC50 (Hepatitis C virus) | AUC/dose (Plasma) | AUC/dose (Liver) | CC50 [2] | pIC50 [3]
CCOC(=O)[C@H](C)N[P@](=O)(OC[C@H]1O[C@@H](n2ccc(=O)[nH]c2=O)[C@](C)(Cl)[C@@H]1O)Oc1ccccc1 | >389 | 6.59 | 1100 pmol·h/mL | 400 pmol·h/g |  | 
CCCCOC(=O)[C@@H](C)N[P@@](=O)(OC[C@H]1O[C@@H](n2ccc(=O)[nH]c2=O)[C@](C)(Cl)[C@@H]1O)Oc1ccccc1 | >46 | 5.66 | 1700 pmol·h/mL | 8400 pmol·h/g |  | 
C[C@@H](N[P@](=O)(OC[C@H]1O[C@@H](n2ccc(=O)[nH]c2=O)[C@](C)(Cl)[C@@H]1O)Oc1ccccc1)C(=O)OCc1ccccc1 | >122 | 6.09 | 1700 pmol·h/mL | 6900 pmol·h/g |  | 
CCOC(=O)NCC(C)(C)C(=O)SCCOP1(=O)OC[C@H]2O[C@@H](n3ccc(=O)[nH]c3=O)[C@](C)(Cl)[C@@H]2O1 (single isomer, unassigned; 27a) | >285 | 6.45 |  |  |  | 
CCOC(=O)[C@@H](CC(C)C)N[P@@](=O)(OC[C@H]1O[C@@H](n2ccc(=O)[nH]c2=O)[C@](C)(Cl)[C@@H]1O)Oc1ccccc1 | >3 | 4.43 |  |  |  | 
CC(C)OC(=O)[C@@H](C)N[P@]1(=O)OC[C@H]2O[C@@H](n3ccc(=O)[nH]c3=O)[C@](C)(Cl)[C@@H]2O1 | >2 | 4.37 | 910 pmol·h/mL | 7500 pmol·h/g |  | 
CCOC(=O)NCC(C)(C)C(=O)SCCOP1(=O)OC[C@H]2O[C@@H](n3ccc(=O)[nH]c3=O)[C@](C)(Cl)[C@@H]2O1 (single isomer, unassigned; 27b) | >1370 | 7.14 |  | 3300 pmol·h/g |  | 
C[C@@]1(O)[C@H](O)[C@@H](COP(=O)(O)OP(=O)(O)OP(=O)(O)O)O[C@H]1n1ccc(=O)[nH]c1=O |  |  |  |  |  | 7.09
CCOC(=O)[C@H](CC(C)C)N[P@](=O)(OC[C@H]1O[C@@H](n2ccc(=O)[nH]c2=O)[C@](C)(Cl)[C@@H]1O)Oc1ccccc1 | >344 | 6.54 | 2100 pmol·h/mL | 270 pmol·h/g |  | 
CC(C)C[C@H](N[P@](=O)(OC[C@H]1O[C@@H](n2ccc(=O)[nH]c2=O)[C@](C)(Cl)[C@@H]1O)Oc1ccccc1)C(=O)OC(C)C | >90 | 5.96 |  |  |  | 
C[C@@H](N[P@@](=O)(OC[C@H]1O[C@@H](n2ccc(=O)[nH]c2=O)[C@](C)(Cl)[C@@H]1O)Oc1ccccc1)C(=O)OCc1ccccc1 | >23 | 5.37 | 1400 pmol·h/mL | 5600 pmol·h/g |  | 
C[C@H](N[P@@](=O)(OC[C@H]1O[C@@H](n2ccc(=O)[nH]c2=O)[C@](C)(Cl)[C@@H]1O)Oc1ccccc1)C(=O)OCc1ccccc1 | >541 | 6.73 | 1900 pmol·h/mL | 1200 pmol·h/g |  | 
CCOC(=O)[C@H](C)N[P@@](=O)(OC[C@H]1O[C@@H](n2ccc(=O)[nH]c2=O)[C@](C)(Cl)[C@@H]1O)Oc1ccccc1 | >118 | 6.07 | 1100 pmol·h/mL | 840 pmol·h/g |  | 
CCCCOC(=O)[C@@H](C)N[P@](=O)(OC[C@H]1O[C@@H](n2ccc(=O)[nH]c2=O)[C@](C)(Cl)[C@@H]1O)Oc1ccccc1 | >189 | 6.28 | 1700 pmol·h/mL | 7200 pmol·h/g |  | 
CC(C)OC(=O)[C@H](C)N[P@@]1(=O)OC[C@H]2O[C@@H](n3ccc(=O)[nH]c3=O)[C@](C)(Cl)[C@@H]2O1 | >25 | 5.40 | 1100 pmol·h/mL | 520 pmol·h/g |  | 
CC(C)(CO)C(=O)SCCO[P@@](=O)(NCc1ccccc1)OC[C@H]1O[C@@H](n2ccc(=O)[nH]c2=O)[C@](C)(Cl)[C@@H]1O | >25 | 5.40 | 930 pmol·h/mL | 150 pmol·h/g |  | 
CC(C)(CO)C(=O)SCCO[P@@]1(=O)OC[C@H]2O[C@@H](n3ccc(=O)[nH]c3=O)[C@](C)(Cl)[C@@H]2O1 | >240 | 6.38 | 710 pmol·h/mL | 3600 pmol·h/g |  | 
CCOC(=O)[C@@H](C)N[P@](=O)(OC[C@H]1O[C@@H](n2ccc(=O)[nH]c2=O)[C@](C)(Cl)[C@@H]1O)Oc1ccccc1 | >39 | 5.59 |  |  |  | 
CC(C)OC(=O)[C@@H](N[P@](=O)(OC[C@H]1O[C@@H](n2ccc(=O)[nH]c2=O)[C@](C)(Cl)[C@@H]1O)Oc1ccccc1)C(C)C | >1 | < 4.00 |  |  |  | 
